Activity calls are given as the source filed them. No cut-off for these calls is given here.
Assays:
HEK293 = assay: Induction of cell proliferation of HEK293 cells assessed as proliferation rate at 100 uM measured up to 72 hrs by MTT assay; assay type: functional; conditions: Homo sapiens, HEK293, 72 h; read-out: Activity
PBL [1] = assay: Immunostimulatory activity in human PBL assessed as increase in cell proliferation […] after 72 hrs by MTT assay relative to control; assay type: functional
In short: (§1)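 Ficoll-isolated human PBLs were plated at 2.5×10^6 cells/mL in RPMI-1640 at 37 °C, 5% CO2. After 3 h they were treated with 0, 10, 20, 50 or 100 µM compound in DMSO, with Con A at 1–20 µg/mL as reference mitogen. MTT was added at 72 h for 4 h, and formazan dissolved in DMSO was read at 570 nm. Proliferative index was taken as fold over untreated control, from three independent experiments.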

PBL [2] = assay: Ex-vivo induction of IL-23 production in human PBL at 100 uM after 72 hrs by ELISA; assay type: functional, cell-based
In short: (§2)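 Human PBLs were isolated from heparinized venous blood of consenting volunteers aged 18–60 y on Ficoll-hypaque (1.077 g/mL). They were seeded at 5×10^5 cells/well in RPMI-1640, exposed to compound in DMSO, and held 72 h at 37 °C, 5% CO2. Supernatants were taken after centrifugation at 240 × g, and IL-2, IL-12 and IL-23 were measured by ELISA, in triplicate.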

PBL [3] = assay: Ex-vivo induction of IL-12 production in human PBL at 100 uM after 72 hrs by ELISA; assay type: functional, cell-based; in short: as §2
[4] = molecular target: Prostaglandin G/H synthase 1 (Homo sapiens) (UniProt P23219); assay: Inhibition of COX1 in human PBL after 72 hrs by colorimetric method; conditions: concentration not given here
Prostaglandin G/H synthase 1 (Homo sapiens), sequence (P23219 whole entry): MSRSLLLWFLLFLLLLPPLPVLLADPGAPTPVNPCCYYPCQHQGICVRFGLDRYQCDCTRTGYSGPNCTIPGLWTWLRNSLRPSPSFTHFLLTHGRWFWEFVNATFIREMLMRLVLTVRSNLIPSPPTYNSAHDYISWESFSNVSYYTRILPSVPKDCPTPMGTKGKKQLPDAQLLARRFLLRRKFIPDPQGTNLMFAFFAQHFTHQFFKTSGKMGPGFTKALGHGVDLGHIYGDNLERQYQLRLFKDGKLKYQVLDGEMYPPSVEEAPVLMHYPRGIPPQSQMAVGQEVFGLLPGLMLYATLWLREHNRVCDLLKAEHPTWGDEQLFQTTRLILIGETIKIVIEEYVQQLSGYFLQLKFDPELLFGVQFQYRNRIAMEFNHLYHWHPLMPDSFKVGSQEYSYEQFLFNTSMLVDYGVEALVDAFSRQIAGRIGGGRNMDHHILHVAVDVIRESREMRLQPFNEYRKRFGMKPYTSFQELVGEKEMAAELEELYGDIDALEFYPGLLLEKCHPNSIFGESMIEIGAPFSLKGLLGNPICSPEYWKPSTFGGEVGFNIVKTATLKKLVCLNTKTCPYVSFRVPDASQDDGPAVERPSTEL

PBL [5] = assay: Ex-vivo induction of IL-2 production in human PBL at 100 uM after 72 hrs by ELISA relative to control; assay type: functional; in short: as §2
Chorioallantoic membrane = assay: Pro-angiogenic activity in chicken chorioallantoic membrane assessed as dense blood vessel formation by measuring microvascular density at 20 uM after 12 days; assay type: functional; conditions: Gallus gallus
PBL [6] = assay: Immunostimulatory activity in human PBL assessed as increase in cell proliferation after 72 hrs by MTT assay; assay type: functional, cell-based; in short: as §1
[7] = Immunostimulatory activity in Swiss albino mouse splenocytes assessed as increase in proliferation at 100 uM after 72 hrs by MTT assay relative to ConA; assay type: functional, Splenocyte
In short: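 Splenocytes came from Swiss albino mice (23–25 g, 12 weeks). Erythrocytes were lysed in NH4Cl/KHCO3/EDTA buffer, pH 7.4. Cells were plated at 2.5×10^6 cells/mL in RPMI-1640 at 37 °C, 5% CO2, and compound (0–100 µM in DMSO) was added after 3 h. After 72 h, MTT was added for 4 h and formazan dissolved in DMSO was read at 570 nm. Con A (1–20 µg/mL) served as reference, and the index was expressed as fold over untreated control (1.0).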

Cornea = assay: Pro-angiogenic activity in rat cornea assessed as vascularization by measuring microvascular density at 20 ug after overnight incubation; assay type: functional
PBL [8] = assay: Ex-vivo induction of IL-2 production in human PBL at 100 uM after 72 hrs by ELISA (reference value: 328 pg/ml); assay type: functional; in short: as §2

In the case of `O=C(O)c1cc(C(=O)C2C(c3ccc(Cl)cc3)=NOC2c2ccc(Cl)cc2)ccc1O` (configuration not stated), the growth at 100 µM (HEK293) is reported as 9% and the Activity (PBL [1]) is reported as “inactive”.

With `O=C(O)c1cc(C(=O)C2C(c3cccc(Cl)c3)=NOC2c2ccc(O)cc2)ccc1O` (configuration not stated) the growth at 100 µM (HEK293) was 0% and the Activity (PBL [1]) was “inactive”.

For `O=C(O)c1cc(C(=O)C2C(c3cccc(Cl)c3)=NOC2c2cccc(Cl)c2)ccc1O` (configuration not stated), the growth at 100 µM (HEK293) was 42% and the Activity (PBL [1]) was “Active”.

In the case of `COc1ccc(C2ON=C(c3cccc(Cl)c3)C2C(=O)c2ccc(O)c(C(=O)O)c2)cc1` (configuration not stated), the growth at 100 µM (HEK293) is reported as 9% and the Activity (PBL [1]) is reported as “inactive”.

For `COc1ccc(C2=NOC(c3cccc(Cl)c3)C2C(=O)c2ccc(O)c(C(=O)O)c2)cc1` (configuration not stated), the Activity (PBL [2]) was “inactive”, the Activity (PBL [3]) was “inactive” and the inhibition [4] was 39%. For the same compound, the “fold change (FC)” value (PBL [5]) was 4, the Activity (Chorioallantoic membrane) was “Active” and the Activity (PBL [6]) was “Dose-dependent effect”. The “fold change (FC)” value [7] was 1.2, the Activity (Cornea) was “Active” and the Activity (PBL [8]) was 1460 pg/mL. The growth at 100 µM (HEK293) was 73% and the “fold change (FC)” value (PBL [1]) was 1.25.

In the case of `COc1ccc(C2ON=C(c3ccc(Cl)cc3)C2C(=O)c2ccc(O)c(C(=O)O)c2)cc1` (configuration not stated), the growth at 100 µM (HEK293) is reported as 11% and the Activity (PBL [1]) is reported as “inactive”.

For `O=C(O)c1cc(C(=O)C2C(c3cccc(Cl)c3)=NOC2c2ccc(Br)cc2)ccc1O` (configuration not stated), the growth at 100 µM (HEK293) was 12% and the Activity (PBL [1]) was “inactive”.

For `O=C(O)c1cc(C(=O)C2C(c3ccc(Cl)cc3)=NOC2c2ccc(Br)cc2)ccc1O` (configuration not stated), the growth at 100 µM (HEK293) was 6% and the Activity (PBL [1]) was “inactive”.

With `COc1ccc(C2=NOC(c3ccc(O)cc3)C2C(=O)c2ccc(O)c(C(=O)O)c2)cc1` (configuration not stated) the growth at 100 µM (HEK293) was 8%.

In the case of `COc1ccc(C2=NOC(c3ccccc3)C2C(=O)c2ccc(O)c(C(=O)O)c2)c(OC)c1` (configuration not stated), the growth at 100 µM (HEK293) is reported as 0%.

From ChEMBL document CHEMBL3779851, “Synthesis and biological evaluation of salicylic acid conjugated isoxazoline analogues on immune cell proliferation and angiogenesis” (2016)
